Assay results gathered from unrelated publications.
CDK9 with cyclin T1: Cyclin-dependent kinase 9, with cyclin T1 (CDK9, Homo sapiens, UniProt P50750)
FABP4: Fatty acid-binding protein, adipocyte (FABP4, Homo sapiens, UniProt P15090)
TNKS: Poly [ADP-ribose] polymerase tankyrase-1 (TNKS, Homo sapiens, UniProt O95271)
AKT1: RAC-alpha serine/threonine-protein kinase (AKT1, Homo sapiens, UniProt P31749)
MAPK3: Mitogen-activated protein kinase 3 (MAPK3, Homo sapiens, UniProt P27361)
DPP4: Dipeptidyl peptidase 4 (DPP4, Homo sapiens, UniProt P27487)
CYP2C9: Cytochrome P450 2C9 (CYP2C9, Homo sapiens, UniProt P11712)
SLC22A13: SLC22A13 (Homo sapiens, UniProt Q9Y226)

CN(C)C(=O)c1cc2cnc(Nc3ccc(-c4ccc5c(=O)cc(N6CCNCC6)oc5c4)cc3)nc2n1C1CCCC1 — IC50 (CDK9 with cyclin T1; enzyme activity, inhibitor, radiometric): 0.0062 µM
CCCCCCCCC(=O)O — IC50 (FABP4; ligand displacement, fluorescence; pH 7.5): 30 µM
CNS(=O)(=O)c1ccc(Nc2ncc(C(F)(F)F)c([C@H]3CC[C@](C)(O)CC3)n2)c(C)c1 — IC50 (CDK9 with cyclin T1; enzyme activity, inhibitor, radiometric): > 10 µM
CN(C)C(=O)c1cc2cnc(Nc3ccc4c(=O)cc(N5CCNCC5)oc4c3)nc2n1C1CCCC1 — IC50 (CDK9 with cyclin T1; enzyme activity, inhibitor, radiometric): 0.00106 µM
COc1cc(-c2ccccc2)ncc1C(=O)Nc1ccc2c(=O)[nH]c(-c3ccc(C(C)(C)O)cc3)nc2c1 — IC50 (TNKS; enzyme activity, inhibitor): 0.0869 µM
Clc1ccc(C2(c3ccc(-c4ccnc5[nH]ccc45)cc3)CCNCC2)cc1 — IC50 (AKT1; target engagement in cells, BRET): 0.046 µM
COc1cc(Cl)ncc1C(=O)Nc1ccc2c(=O)[nH]c(-c3ccc(C(C)(C)O)cc3)nc2c1 — IC50 (TNKS; enzyme activity, inhibitor): 0.303 µM
NC/C(=C\F)COc1cccc(Cn2c(=S)[nH]c(=O)c3[nH]cnc32)c1 — IC50 (Myeloperoxidase (Mus musculus, UniProt P11247); enzyme activity, inhibitor): 0.1 µM
Cc1cc(S(=O)(=O)NCCO[C@H]2CC[C@H](CN3CCC(c4ccn5c(N6CCC(=O)NC6=O)cnc5c4)CC3)CC2)ccc1Nc1ncc2cc(Cl)c(=O)n(C3CCCC3)c2n1 — IC50 (CDK9 with cyclin T1; enzyme activity, inhibitor, radiometric): > 10 µM
Cc1cc(-c2ccnc3[nH]cc(F)c23)cc(F)c1[C@@]1(O)[C@H](C)CN(C2COC2)C[C@@H]1C — IC50 (AKT1; enzyme activity, inhibitor, radiometric): 0.698 µM
CNS(=O)(=O)c1ccc(Nc2ncc3cc(Cl)c(=O)n(C4CCCC4)c3n2)c(C)c1 — IC50 (CDK9 with cyclin T1; enzyme activity, inhibitor, radiometric): > 10 µM
CCCCCCCCCC(=O)O — IC50 (FABP4; ligand displacement, fluorescence; pH 7.5): 3.39 µM
COc1cc(C(=O)NS(=O)(=O)c2ccccc2C)ccc1Cc1cn(C)c2ccc(NC(=O)OC3CCCC3)cc12 — IC50 (Protein disulfide-isomerase A3 (PDIA3, Homo sapiens, UniProt P30101); enzyme activity, inhibitor): 25 µM
COc1ccc(-c2cc(=O)c3ccc(Nc4ncc5cc(C(=O)N(C)C)n(C6CCCC6)c5n4)cc3o2)cc1 — IC50 (CDK9 with cyclin T1; enzyme activity, inhibitor, radiometric): 0.00076 µM
OC1(c2ccc(-c3ccnc4[nH]cc(F)c34)cc2)CCCNCC1 (centres unmarked) — IC50 (AKT1; enzyme activity, inhibitor, radiometric): 0.4 µM
CCN(CC)CCNC(=O)c1ccc(NCN2C(=O)NC(c3ccccc3)(c3ccccc3)C2=O)cc1 — IC50 (MAPK3; enzyme activity, inhibitor, ADP detection): > 250 µM
CN(C)C(=O)c1cc2cnc(Nc3cc(C(F)(F)F)c(-c4ccc5c(=O)cc(N6CCOCC6)oc5c4)cn3)nc2n1C1CCCC1 — IC50 (CDK9 with cyclin T1; enzyme activity, inhibitor, radiometric): > 10 µM
C[C@@H](O)[C@H]1C(=O)N2C(C(=O)O)=C(S[C@@H]3CN[C@H](C(=O)N(C)C)C3)[C@H](C)[C@H]12 — IC50 (DPP4; enzyme activity, inhibitor, absorbance): 45.8 µM
O=C(O)CCC(=O)OCCN(Cc1ccc(Oc2ccc([N+](=O)[O-])cc2)cc1)C(=O)C(Cl)Cl — IC50 (MAPK3; enzyme activity, inhibitor, ADP detection): 2.69 µM
CCCCCCCCCCC(=O)O — IC50 (FABP4; ligand displacement, fluorescence; pH 7.5): 2.25 µM
COc1ccc2c(=O)[nH]c3c(nnn3Cc3ccc(C)cc3)c2c1 — IC50 (TNKS; enzyme activity, inhibitor, fluorescence): 0.112 µM
CN(C)C(=O)c1cc2cnc(Nc3ccc(-c4ccc5c(=O)cc(N6CCOCC6)oc5c4)cc3)nc2n1C1CCCC1 — IC50 (CYP2C9; enzyme activity, inhibitor, fluorescence; pH 8): 0.044 µM
CC1CNCCC1(O)c1ccc(-c2ccnc3[nH]cc(F)c23)cc1 (centres unmarked) — IC50 (AKT1; target engagement in cells, BRET): 30.9 µM
CC(C)(O)c1ccc(-c2nc3cc(NC(=O)c4ccc(-c5ccccc5)cc4)ccc3c(=O)[nH]2)cc1 — IC50 (TNKS; enzyme activity, inhibitor): 68.2 µM
C[C@@H]1CNC[C@H](C)[C@@]1(O)c1ccc(-c2ccnc3[nH]cc(F)c23)cc1 — IC50 (AKT1; target engagement in cells, BRET): 38.9 µM
Cc1cc(O)c(-c2ccc([C@@H](C)CN(C)C)cc2)c2c1[nH]c(=O)c1sccc12 — IC50 (Cyclin-dependent kinase 1, with cyclin A (CDK1, Homo sapiens, UniProt P06493); enzyme activity, inhibitor): > 1 µM
CCc1oc2cc(F)ccc2c1C(=O)c1cc(Br)c(O)c(Br)c1 — IC50 (SLC22A13; transporter uptake, inhibitor, radiometric; oocytes): 39.6 µM
Nc1ncnc2c1ncn2[C@@H]1O[C@H](CSCC[C@H](N)C(=O)O)[C@@H](O)[C@H]1O — IC50 (Histone-lysine N-methyltransferase SETDB1 (SETDB1, Homo sapiens, UniProt Q15047); enzyme activity, inhibitor): 2.21 µM
CN(C)C(=O)c1cc2cnc(Nc3cncc(-c4ccc5c(=O)cc(N6CCOCC6)oc5c4)c3)nc2n1C1CCCC1 — IC50 (CDK9 with cyclin T1; enzyme activity, inhibitor, radiometric): 0.00057 µM
C=CCn1c(=O)c2cnc(Nc3ccc(N4CCN(C)CC4)cc3)nc2n1-c1ccc2c(n1)[C@@](O)(CC)CC2 — IC50 (CYP2C9; enzyme activity, inhibitor): 50 µM
CN(C)C(=O)c1cc2cnc(Nc3ccc(-c4cccc5c(=O)cc(N6CCOCC6)oc45)cn3)nc2n1C1CCCC1 — IC50 (CDK9 with cyclin T1; enzyme activity, inhibitor, radiometric): 4.15 µM
CC(C)(O)c1ccc(-c2nc3cc(NC(=O)c4cnc(Oc5ccccc5)nc4)ccc3c(=O)[nH]2)cc1 — IC50 (TNKS; enzyme activity, inhibitor): 0.392 µM
OC1(c2ccc(-c3ccnc4[nH]cc(F)c34)cc2)CCCNC1 (centres unmarked) — IC50 (AKT1; enzyme activity, inhibitor, radiometric): 0.383 µM
O=C(CCCCc1ccc(CO)cc1)C(F)(F)C(F)(F)F — IC50 (Phospholipase A2 group V (PLA2G5, Homo sapiens, UniProt P39877); enzyme activity, inhibitor): 228 µM
OC1(c2ccc(-c3ccnc4[nH]cc(F)c34)cc2)CCNC1 (centres unmarked) — IC50 (AKT1; target engagement in cells, BRET): 18.1 µM
CCc1oc2cc(F)c(F)cc2c1C(=O)c1cc(Br)c(O)c(Br)c1 — IC50 (SLC22A13; transporter uptake, inhibitor, radiometric; oocytes): 9.7 µM
CNCC(=O)OCc1cccnc1N(C)C(=O)OC(C)[n+]1cnn(C[C@](O)(c2cc(F)ccc2F)[C@@H](C)c2nc(-c3ccc(C#N)cc3)cs2)c1 (some centres unmarked) — IC50 (DPP4; enzyme activity, inhibitor, absorbance): 6.6 µM
Cc1cc(-c2ccnc3[nH]cc(F)c23)cc(F)c1[C@@]1(O)[C@H](C)CN(C2CCS(=O)(=O)CC2)C[C@@H]1C — IC50 (AKT1; enzyme activity, inhibitor, radiometric): 0.346 µM
CNS(=O)(=O)c1ccc(Nc2ncc(C(F)(F)F)c(N3CCC[C@](C)(O)C3)n2)c(C)c1 — IC50 (CDK9 with cyclin T1; enzyme activity, inhibitor, radiometric): > 10 µM
CC(=O)N1C(=O)NC(C)=C(C(=O)OCC(C)C)C1c1cccc([N+](=O)[O-])c1 (racemic) — IC50 (Voltage-dependent T-type calcium channel subunit alpha-1H (CACNA1H, Homo sapiens, UniProt O95180); ion current, inhibitor, patch clamp): 1.7 µM
CCCCCCCCCCCC(=O)O — IC50 (FABP4; ligand displacement, fluorescence; pH 7.5): 2.28 µM
COc1ccc(-c2coc3cc(O)ccc3c2=O)cc1 — IC50 (CYP2C9; enzyme activity, inhibitor; human, liver microsomes; 15 min): 5.63 µM
O=C(O)C(F)(F)C(F)(F)C(F)(F)C(F)(F)C(F)(F)C(F)(F)C(F)(F)C(F)(F)C(F)(F)C(F)(F)C(F)(F)F — IC50 (FABP4; ligand displacement, fluorescence; pH 7.5): 1.61 µM
Cc1nc2c(F)cc(-c3ccnc(Nc4ccc5c(=O)cc(N6CCOCC6)oc5c4)n3)cc2n1C(C)C — IC50 (CDK9 with cyclin T1; enzyme activity, inhibitor, radiometric): 0.024 µM
